Experimental data: ChEMBL document CHEMBL1135645, “Synthesis and evaluation of analogues of 5'-([(Z)-4-amino-2-butenyl]methylamino)-5'-deoxyadenosine as inhibitors of tumor cell growth, trypanosomal growth, and HIV-1 infectivity” (J Med Chem, 2002)
pEC50, pIC50: −log10 of the molar value. Values belong to the compound of their own block, whether it stands above or below them.

How the values were obtained:
A121 [1] = assay: In vitro Anti Neoplastic Activity against Human ovarian carcinoma A121 Cell lines; format: functional, cell-based
Summary of the method: (§1)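 SRB growth assay. Cell lines were grown as monolayers in RPMI-1640 with 5% FCS, 5% NuSerum IV, 20 mM HEPES and 2 mM glutamine, and seeded at 400–1200 cells/well. They attached for 15–18 h before drug. Ten concentrations over 5 logs were tested, with final DMSO ≤0.25%. Exposure was 72 h at 37 °C. Cells were TCA-fixed, stained with sulforhodamine B and read at OD 570 nm. IC50 is 50% growth inhibition.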

MCF7 [2] = assay: In vitro Anti Neoplastic Activity against Human Breast adenocarcinoma MCF-7 Cell lines; format: functional, cell-based; summary of the method: as §1
[3] = system: Trypanosoma brucei brucei; assay: In vitro anti trypanosomal activity against Trypanosomal 110 (EATRO)strain; format: functional, organism-based
MCF7 [4] = assay: In vitro Anti Neoplastic Activity against Adriamycin resistant Human Breast adenocarcinoma MCF7-Adr Cell lines; format: functional, cell-based; summary of the method: as §1
[5] = system: Trypanosoma brucei rhodesiense; assay: In vitro anti trypanosomal activity against Trypanosomal 243 (KETRI)strain; format: functional, organism-based
L1210 [6] = assay: In vitro inhibition of AdoMetDC derived from L1210 Murine Leukemia Cells at a dose of 100 uM; format: functional; settings: Mus musculus
A549 [7] = assay: In vitro Anti Neoplastic Activity against Human non small cell lung carcinoma A549 Cell lines; format: functional, cell-based; summary of the method: as §1
L1210 [8] = assay: In vitro Anti Neoplastic Activity against L1210 murine leukemia Cell lines; format: functional, cell-based; settings: Mus musculus; summary of the method: as §1
HT-29 [9] = assay: In vitro Anti Neoplastic Activity in Human Colon adenocarcinoma HT-29 Cell lines; format: functional, cell-based; summary of the method: as §1
[10] = system: Trypanosoma brucei rhodesiense; assay: In vitro antitrypanosomal activity against Trypanosomal 243 (KETRI)strain; format: functional, organism-based
[11] = system: Trypanosoma brucei brucei; assay: In vitro antitrypanosomal activity against Trypanosomal 110 (EATRO)strain; format: functional, organism-based
[12] = system: Trypanosoma brucei rhodesiense; assay: In vitro antitrypanosomal activity against Trypanosomal 269 (KETRI)strain; format: functional, organism-based
L1210 [13] = assay: In vitro Neoplastic Activity against L1210 mucerine leukemia Cell lines; format: functional, cell-based; settings: Mus musculus; summary of the method: as §1
[14] = system: Trypanosoma brucei rhodesiense; assay: In vitro antitrypanosomal activity against Trypanosomal 243 As 10e-3 (KETRI)strain; format: functional, organism-based
L1210 [15] = assay: In vitro inhibition of AdoMetDC derived from L1210 Murine Leukemia Cells.; format: functional; settings: Mus musculus, read-out: ID50 (the source's name)
[16] = system: Trypanosoma brucei brucei; assay: Mean survival days against T.b. brucei LAB 110 EATRO tested in mice administration at 50 mg/kg for 7 days.; format: functional
Summary of the method: (§2)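 Female Swiss-Webster mice (20 g) were infected with 2.5×10^5 trypanosomes from a rat infection. Compounds were dissolved in water and given at the stated daily dose by 7 day miniosmotic pumps implanted aseptically. There were 5 mice per group. Viability was checked daily and tail-vein blood smears weekly. The value is mean survival in days. Mice were scored cured if they survived >30 days beyond untreated controls with no parasitemia.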

Mus musculus [17] = assay: Nnumber of mice cured to that of 5 treated with the compound at 50 mg/kg for 3 days; format: functional
[18] = system: Trypanosoma brucei rhodesiense; assay: In vitro anti trypanosomal activity against Trypanosomal 243 As 10e-3 (KETRI)strain; format: functional, organism-based
[19] = system: Human immunodeficiency virus 1; assay: In Vitro Anti-HIV activity in CEM cells; format: functional, organism-based; settings: Human immunodeficiency virus 1, CCRF-CEM
Summary of the method: (§3)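 Syncytial plaque assay: log-phase CEM-SS cells were PBS-washed and plated at 50 000 per well in serum-free RPMI-1640 on poly-L-lysine-coated wells (30 min, 37 °C). They were inoculated with HIV-1 (60–90 PFU) for 120 min, then overlaid with compound in growth medium (2-fold dilutions, 0.00015–20 μM). A second overlay followed on day 3, with 5 days total. EC50 is 50% inhibition of plaque formation. TC50 is morphological change in noninfected CEM-SS cells.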

[20] = system: Trypanosoma brucei rhodesiense; assay: Mean survival days against T.b. rhodesiense KETRI 243 tested in mice after intra peritoneal administration at 25 mg/kg for 7 days.; format: functional
A121 [21] = assay: In vitro anti Neoplastic Activity against Human ovarian carcinoma A121 Cell lines;Value ranges from (1-30); format: functional, cell-based; summary of the method: as §1
[22] = system: Trypanosoma brucei brucei; assay: Mean survival days against T.b. peritoneal administration at 10 mg/kg for 3 days.; format: functional
Mus musculus [23] = species on record: Mus musculus; assay: Number of mice cured to that of 5 treated with the compound for 7 days
MCF7 [24] = assay: In vitro anti Neoplastic Activity against Human Breast adenocarcinoma MCF-7 Cell lines; format: functional, cell-based; summary of the method: as §1
[25] = system: Trypanosoma brucei brucei; assay: Mean survival days against T.b. brucei LAB 110 EATRO tested in mice administration at 100 mg/kg for 7 days.; format: functional; summary of the method: as §2
HT-29 [26] = assay: In vitro anti Neoplastic Activity in Human Colon adenocarcinoma HT-29 Cell lines;Value ranges from (3-30).; format: functional, cell-based; summary of the method: as §1
MCF7 [27] = assay: In vitro anti Neoplastic Activity against Adriamycin resistant Human Breast adenocarcinoma MCF7-Adr Cell lines; format: functional, cell-based; summary of the method: as §1
[28] = system: Trypanosoma brucei brucei; assay: Mean survival days against T.b. brucei LAB 110 EATRO tested in mice administration at 25 mg/kg for 7 days.; format: functional; summary of the method: as §2
[29] = system: Trypanosoma brucei brucei; assay: Mean survival days against T.b. peritoneal administration at 25 mg/kg for 3 days.; format: functional
Mus musculus [30] = assay: Number of mice cured to that of 5 treated with the compound at 100 mg/kg for 7 days; format: functional
[31] = system: Trypanosoma brucei brucei; assay: Mean survival days against T.b. peritoneal administration at 50 mg/kg for 3 days.; format: functional
[32] = system: Trypanosoma brucei rhodesiense; assay: Mean survival days against T.b. rhodesiense KETRI 243 tested in mice after intra peritoneal administration at 50 mg/kg for 7 days.; format: functional
CCRF-CEM = assay: Concentration that causes morphological changes in noninfected CEM-SS cells; format: functional; settings: Homo sapiens, read-out: TC50 (the source's name)
Mus musculus [33] = assay: Number of mice cured to that of 5 treated with the compound at 50 mg/kg for 7 days; format: functional
[34] = system: Trypanosoma brucei rhodesiense; assay: Mean survival days against T.b. rhodesiense KETRI 243 tested in mice after intra peritoneal administration at 50 mg/kg for 7 days.
[35] = system: Trypanosoma brucei rhodesiense; assay: In vitro anti trypanosomal activity against Trypanosomal 269 (KETRI)strain; format: functional, organism-based
Mus musculus [36] = assay: Number of mice cured to that of 5 treated with the compound at 25 mg/kg for 7 days; format: functional
Mus musculus [37] = assay: Number of mice cured to that of 5 treated with the compound at 25 mg/kg for 3 days; format: functional
[38] = Differential selectivity as the ratio of TC50 value to that of EC50 value.; format: functional; summary of the method: as §3
Mus musculus [39] = assay: Number of mice cured to that of 5 treated with the compound at 10 mg/kg for 3 days; format: functional
A549 [40] = assay: In vitro anti Neoplastic Activity against Human non small cell lung carcinoma A549 Cell lines;Value ranges from (3-10).; format: functional, cell-based; summary of the method: as §1
Mus musculus [41] = assay: Ratio of number of mice cured to that of total treated with the compound at 10 mg/kg for 3 days; format: functional
A121 [42] = assay: In vitro Antineoplastic Activity against Human ovarian carcinoma A121 Cell lines; format: functional, cell-based
MCF7 [43] = assay: In vitro Neoplastic Anti Activity against Human Breast adenocarcinoma MCF-7 Cell lines; format: functional, cell-based
MCF7 [44] = assay: In vitro Antineoplastic Activity against Adriamycin resistant Human Breast adenocarcinoma MCF7-Adr Cell lines; format: functional, cell-based
[45] = system: Human immunodeficiency virus 1; assay: In Vitro Anti-HIV activity of the compound; format: functional; settings: read-out: ED50 (the source's name)
A549 [46] = assay: In vitro Antineoplastic Activity against Human non small cell lung carcinoma A549 Cell lines; format: functional, cell-based
Mus musculus [47] = assay: Ratio of number of mice cured to that of total treated with the compound at 25 mg/kg for 7 days; format: functional
Mus musculus [48] = assay: Ratio of number of mice cured to that of total treated with the compound at 50 mg/kg for 7 days; format: functional
Mus musculus [49] = assay: Ratio of number of mice cured to that of total treated with the compound at 50 mg/kg for 3 days; format: functional
Mus musculus [50] = assay: Ratio of number of mice cured to that of total treated with the compound at 25 mg/kg for 3 days; format: functional
Mus musculus [51] = assay: Ratio of number of mice cured to that of total treated with the compound at 100 mg/kg for 7 days; format: functional
[52] = system: Trypanosoma brucei rhodesiense; assay: Mean survival days against T.b. rhodesiense KETRI 243 tested in mice after intra peritoneal administration at 100 mg/kg for 7 days.; format: functional
HT-29 [53] = assay: In vitro Neoplastic Anti Activity in Human Colon adenocarcinoma HT-29 Cell lines; format: functional, cell-based
HT-29 [54] = assay: In vitro anti Neoplastic Activity in Human Colon adenocarcinoma HT-29 Cell lines; format: functional, cell-based; summary of the method: as §1
A549 [55] = assay: In vitro anti Neoplastic Activity against Human non small cell lung carcinoma A549 Cell lines; format: functional, cell-based; summary of the method: as §1
A121 [56] = assay: In vitro anti Neoplastic Activity against Human ovarian carcinoma A121 Cell lines; format: functional, cell-based; summary of the method: as §1

- pIC50 (A121 [1]): 4.39
- pIC50 (MCF7 [2]): 4.20
- pIC50 [3]: 4.80
- pIC50 (MCF7 [4]): 4.11
- pIC50 [5]: 4.82
- pIC50 (A549 [7]): < 4.00
- pIC50 (L1210 [8]): < 3.22
- pIC50 (HT-29 [9]): 3.95
SMILES: CN(C/C=C\CN)CC(CO)OC(CO)n1cnc2c(N)ncnc21 (configuration not stated)
- inhibition at 100 µM (L1210 [6]): 27%

- pIC50 [10]: 5.54
- pIC50 [11]: 5.38
- pIC50 [12]: 4.13
- pIC50 (L1210 [13]): 3.30
- pIC50 [14]: 4.52
- pIC50 (L1210 [15]): 4.70
SMILES: CN(C/C=C\CN)CC1OC(n2cnc3c(N)ncnc32)CC1O (configuration not stated)

SMILES: CC(=O)OC1C(CN(C)C/C=C\CN)OC(n2cnc3c(N)ncnc32)C1OC(C)=O (configuration not stated)
- MSD [16]: >34 days
- No. of cures (Mus musculus [17]): 5
- pIC50 [18]: 7.27
- pEC50 [19]: 7.30
- MSD [20]: 18 days
- pIC50 (A121 [21]): 4.52
- MSD [22]: 17 days
- No. cured (Mus musculus [23]): 0
- pIC50 [3]: 7.85
- pIC50 [5]: 7.85
- pIC50 (MCF7 [24]): 4.29
- MSD [25]: 26 days
- pIC50 (HT-29 [26]): 4.52
- pIC50 (MCF7 [27]): < 4.00
- MSD [28]: >34 days
- MSD [29]: 33 days
- No. of cures (Mus musculus [30]): 4
- MSD [31]: >34 days
- MSD [32]: 21.2 days
- CC50 (CCRF-CEM): 12 µM
- No. cured (Mus musculus [33]): 0
- No. of cures (Mus musculus [33]): 5
- MSD [34]: 21.2 days
- pIC50 (L1210 [8]): 4.70
- pIC50 [35]: 7.70
- No. cured (Mus musculus [36]): 0
- No. of cures (Mus musculus [36]): 5
- No. of cures (Mus musculus [37]): 4
- pIC50 (L1210 [15]): 6.09
- Ratio [38]: 240
- No. of cures (Mus musculus [39]): 4
- pIC50 (A549 [40]): 5.00

SMILES: CN(C/C=C\CN)C[C@H]1O[C@@H](n2cnc3c(N)ncnc32)[C@H](O)[C@@H]1O
- pIC50 [10]: 7.40
- No. cured/total (Mus musculus [41]): 4
- MSD [20]: 31 days
- MSD [22]: 12 days
- pIC50 [11]: 7.00
- pIC50 (A121 [42]): < 4.00
- pIC50 (MCF7 [43]): < 4.00
- pIC50 (MCF7 [44]): 3.70
- pEC50 [45]: 6.03
- pIC50 [12]: 6.66
- pIC50 (A549 [46]): 5.52
- No. cured/total (Mus musculus [47]): 2
- MSD [29]: >34 days
- MSD [31]: >34 days
- No. cured/total (Mus musculus [48]): 2
- pIC50 [14]: 7.00
- MSD [32]: 31.3 days
- CC50 (CCRF-CEM): < 6.25 µM
- No. cured/total (Mus musculus [49]): 5
- No. cured/total (Mus musculus [50]): 5
- No. cured/total (Mus musculus [51]): 4
- pIC50 (L1210 [15]): 7.11
- Selectivity [38]: 6.7
- MSD [52]: 32 days
- pIC50 (HT-29 [53]): < 4.00

- pIC50 (HT-29 [54]): < 4.00
- pIC50 [18]: 6.02
- pIC50 (A549 [55]): < 4.00
- pIC50 [3]: 5.00
- pIC50 [5]: 5.18
- pIC50 (MCF7 [24]): < 4.00
- pIC50 (MCF7 [27]): < 4.00
- pIC50 (A121 [56]): < 4.00
- pIC50 [35]: 4.96
- pIC50 (L1210 [15]): < 4.00
SMILES: CN(C/C=C\CN)CCOCn1cnc2c(N)nc(N)nc21
